Assays:
Format in all cases: functional
Mus musculus [1] = assay: Trypanocidal Activity at I.C.E. value 0.65 when administered subcutaneously.
Outline: (§1)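 Mice, in groups of five per dose, were given a standard inoculum of blood-stage T. rhodesiense that is lethal to all untreated controls, then dosed subcutaneously. Usually 11 dose levels were used (2^n × 0.42 mg/kg).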

Mus musculus [2] = assay: Trypanocidal Activity at I.C.E. value 0.47 when administered subcutaneously.
Outline: (§2)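 Blood-stage T. rhodesiense infection came from a standard inoculum lethal to all untreated mice. Drug was given by subcutaneous injection to groups of five mice. Survival beyond 30 days counted as cure. […] Sub-curative doses scored 0, and data were normalized at each dose.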

[3] = tested on: Trypanosoma brucei rhodesiense; assay: In Vitro measurement of inhibition of thymidine uptake in cell culture of Trypanosoma rhodesiense; details: read-out: ID50 (the source's name)
Outline: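 Parasites harvested from infected rats and incubated 3 h across a drug concentration series, usually 0.1–100 µg/mL. Incorporation of radiolabeled thymidine measured. ID50 is the concentration (µg/mL) producing 50% inhibition.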

[4] = tested on: Trypanosoma brucei rhodesiense; assay: In Vitro measurement of inhibition of leucine uptake in cell culture of Trypanosoma rhodesiense; details: read-out: ID50 (the source's name)
Outline: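 Trypanosomes harvested from infected rats, cultured 3 h with several concentrations of drug, usually 0.1–100 µg/mL. Radiolabeled L-leucine uptake measured. ID50 is the concentration in µg/mL giving 50% inhibition of incorporation.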

Mus musculus [5] = assay: Trypanocidal Activity at I.C.E. value 0.16 when administered subcutaneously.
Mus musculus [6] = assay: Trypanocidal Activity at I.C.E. value 0.36 when administered subcutaneously.
Mus musculus [7] = assay: Trypanocidal Activity at I.C.E. value 0.57 when administered perorally.
Mus musculus [8] = assay: Trypanocidal Activity at I.C.E. value 0.57 when administered subcutaneously.; outline: as §1
Mus musculus [9] = assay: Trypanocidal Activity at I.C.E. value 0.44 when administered subcutaneously.; outline: as §2
Mus musculus [10] = assay: Trypanocidal Activity at I.C.E. value 0.59 when administered subcutaneously.; outline: as §1
Mus musculus [11] = assay: Trypanocidal Activity at I.C.E. value 0.32 when administered subcutaneously.; outline: as §2
Mus musculus [12] = assay: Trypanocidal Activity at I.C.E. value 0.67 when administered subcutaneously.; outline: as §1
Mus musculus [13] = assay: Trypanocidal Activity at I.C.E. value 0.34 when administered subcutaneously.; outline: as §2
Mus musculus [14] = assay: Trypanocidal Activity at I.C.E. value 0.24 when administered subcutaneously.; outline: as §2
Mus musculus [15] = assay: Trypanocidal Activity at I.C.E. value 0.71 when administered subcutaneously.; outline: as §1
Mus musculus [16] = assay: Trypanocidal Activity at I.C.E. value 0.17 when administered subcutaneously.
Mus musculus [17] = assay: Trypanocidal Activity at I.C.E. value 0.52 when administered subcutaneously.; outline: as §2

Structure (SMILES): Br.C=CCNC(=N)N/N=C/c1ccc(-c2cn3ccccc3[n+]2C)cc1.[Br-]
- CD50 (Mus musculus [1]): 0.2 mg/kg

Structure (SMILES): Br.CC/N=C(\NCC)N/N=C/c1ccc(/C=C/c2cn3c(C)cccc3[n+]2C)cc1.[Br-]
- CD50 (Mus musculus [1]): 0.4 mg/kg

Structure (SMILES): Br.Cc1ccc2n(c1)cc(-c1ccc(/C=N/NC(=N)N3CCOCC3)cc1)[n+]2C.[Br-]
- CD50 (Mus musculus [2]): 0.8 mg/kg

Structure (SMILES): C[n+]1cscc1COc1ccc(/C=N/NC(=N)N2CCCC2)cc1.Cc1ccc(S(=O)(=O)O)cc1.Cc1ccc(S(=O)(=O)[O-])cc1
- IC50 [3]: 2.2 µg/mL
- IC50 [4]: 0.7 µg/mL
- CD50 (Mus musculus [5]): 13 mg/kg

Structure (SMILES): Br.CC/N=C(\NCC)N/N=C/c1ccc(OCc2cn3cc(C)ccc3[n+]2C)cc1.[Br-]
- CD50 (Mus musculus [6]): 1.6 mg/kg

Structure (SMILES): Br.Cc1ccc2n(c1)cc(/C=C/c1ccc(/C=N/NC(=N)N)cc1)[n+]2C.[Br-]
- CD50 (Mus musculus [1]): 0.8 mg/kg

Structure (SMILES): Br.CCNC(=N)N/N=C/c1ccc(-c2cn3ccc(C)cc3[n+]2C)cc1.[Br-]
- CD50 (Mus musculus [7]): 13 mg/kg
- CD50 (Mus musculus [8]): 0.1 mg/kg

Structure (SMILES): Br.Cn1cc[n+](C)c1/C=C/c1ccc(/C=N/NC(=N)NO)cc1.[Br-]
- CD50 (Mus musculus [2]): 0.8 mg/kg

Structure (SMILES): Cc1ccc2n(c1)cc(-c1ccc(/C=N/Nc3nc(N)nc(N)n3)cc1)[n+]2C.[I-]
- IC50 [3]: 0.3 µg/mL
- IC50 [4]: > 10 µg/mL

Structure (SMILES): Br.C[n+]1c(-c2ccc(/C=N/NC(=N)N3CCCCC3)cc2)cn2ccccc21.[Br-]
- CD50 (Mus musculus [9]): 0.8 mg/kg

Structure (SMILES): Br.CCCNC(=N)N/N=C/c1ccc(-c2cn3ccccc3[n+]2C)cc1.[Br-]
- CD50 (Mus musculus [10]): 0.1 mg/kg

Structure (SMILES): Cc1ccc(S(=O)(=O)[O-])cc1.Cn1cc[n+](C)c1/C=C/c1ccc(/C=N/NC(=O)c2ccc(N)cc2)cc1
- CD50 (Mus musculus [11]): 26 mg/kg

Structure (SMILES): Br.CSC(=N)N/N=C/c1ccc(OCc2cn3ccccc3[n+]2C)cc1.[Br-]
- IC50 [3]: 4.6 µg/mL
- CD50 (Mus musculus [9]): 26 mg/kg
- IC50 [4]: 3.3 µg/mL

Structure (SMILES): Br.CCNC(=N)N/N=C/c1ccc(OCc2cn3cc(C)ccc3[n+]2C)cc1.[Br-]
- CD50 (Mus musculus [12]): 0.4 mg/kg

Structure (SMILES): C[n+]1c(COc2ccc(/C=N/NC(=N)N)cc2)cn2cc(C(F)(F)F)ccc21.Cc1ccc(S(=O)(=O)O)cc1.Cc1ccc(S(=O)(=O)[O-])cc1
- CD50 (Mus musculus [12]): 6.6 mg/kg

Structure (SMILES): C[n+]1c(-c2ccc(C(N)=S)cc2)cn2ccccc21.Cc1ccc(S(=O)(=O)[O-])cc1
- CD50 (Mus musculus [13]): 53 mg/kg

Structure (SMILES): C[n+]1c(-c2ccc(/C=N/NC(N)=S)cc2)cn2ccccc21.Cc1ccc(S(=O)(=O)[O-])cc1
- CD50 (Mus musculus [14]): 106 mg/kg

Structure (SMILES): Br.Cc1ccn2cc(-c3ccc(/C=N/NC(=N)NO)cc3)[n+](C)c2c1.[Br-]
- CD50 (Mus musculus [15]): 0.2 mg/kg
- IC50 [3]: 0.9 µg/mL
- IC50 [4]: 0.7 µg/mL

Structure (SMILES): Br.C[n+]1c(-c2ccc(/C=N/NC3=NCCCN3)cc2)cn2ccsc21.[Br-]
- CD50 (Mus musculus [2]): 0.2 mg/kg

Structure (SMILES): Br.C[n+]1c(COc2ccc(/C=N/NC(=N)NO)cc2)cn2ccccc21.[Br-]
- CD50 (Mus musculus [8]): 0.4 mg/kg

Structure (SMILES): Br.C[n+]1c(-c2ccc(/C=N/NC3=NCCN3)cc2)cn2ccsc21.[Br-]
- IC50 [3]: 0.6 µg/mL
- CD50 (Mus musculus [9]): 0.8 mg/kg
- IC50 [4]: 0.8 µg/mL

Structure (SMILES): Br.C[n+]1c(COc2ccc(/C=N/NC(=N)NO)cc2)cn2cc(C(F)(F)F)ccc21.[Br-]
- CD50 (Mus musculus [10]): 6.6 mg/kg

Structure (SMILES): Br.CCS(=O)(=O)c1ccc2n(c1)cc(-c1ccc(/C=N/NC(=N)N)cc1)[n+]2C.[Br-]
- CD50 (Mus musculus [12]): 0.8 mg/kg

Structure (SMILES): Br.C[n+]1c(-c2ccc(/C=N/NC3=NCCN3)cc2)c(Br)n2ccccc21.[Br-]
- IC50 [3]: 0.7 µg/mL
- IC50 [4]: 0.7 µg/mL
- CD50 (Mus musculus [16]): 3.3 mg/kg

Structure (SMILES): Br.Cc1ccn2cc(COc3ccc(/C=N/NC(=N)N)cc3)[n+](C)c2c1.[Br-]
- CD50 (Mus musculus [7]): 6.6 mg/kg
- CD50 (Mus musculus [17]): 0.2 mg/kg

Structure (SMILES): Br.Cc1ccn2cc(-c3ccc(/C=N/NC4=NCCCN4)cc3)[n+](C)c2c1.[Br-]
- IC50 [3]: 0.7 µg/mL
- CD50 (Mus musculus [12]): 0.1 mg/kg
- CD50 (Mus musculus [7]): 6.6 mg/kg
- IC50 [4]: 1.1 µg/mL

Structure (SMILES): Br.Cc1ccn2cc(COc3ccc(/C=N/NC(=N)N4CCCC4)cc3)[n+](C)c2c1.[Br-]
- CD50 (Mus musculus [11]): 0.4 mg/kg

Structure (SMILES): CCSc1ccc2n(c1)cc(-c1ccc(/C=N/Nc3nc(N)nc(N)n3)cc1)[n+]2C.Cc1ccc(S(=O)(=O)[O-])cc1
- CD50 (Mus musculus [15]): 1.6 mg/kg
- IC50 [3]: 0.6 µg/mL
- IC50 [4]: > 10 µg/mL

Structure (SMILES): Br.C[n+]1c(-c2ccc(/C=N/NC3=NCCN3)cc2)cn2c1CCCC2.[Br-]
- CD50 (Mus musculus [9]): 0.4 mg/kg

Structure (SMILES): Br.Cn1cc[n+](C)c1COc1ccc(/C=N/NC(=N)N)cc1.[Br-]
- CD50 (Mus musculus [5]): 6.6 mg/kg

Source: ChEMBL document CHEMBL1124947, “Cationic antiprotozoal drugs. Trypanocidal activity of 2-(4'-formylphenyl)imidazo[1,2-a]pyridinium guanylhydrazones and related derivatives of quaternary heteroaromatic compounds” (J Med Chem, 1990)
